Bioassay records from PubChem.
NR2E3 ag-1 = NR2E3 agonists in two-hybrid cells, primary screen, cell-based, luminescence, CHO-S, Gal4-NCOR/VP16-NR2E3. luciferase. actives 0.35% (n = 360,000). AID 602229, 2012. inhibition of corepressor binding, % at 3.98 µM;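 active means inhibition above the mean of all tested compounds plus 3 SD, cut at about 70% in these data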;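 further: 0% = DMSO with NR2E3 transfected cells and 100% = cells lacking NR2E3 construct; higher means lower luciferase signal from less NR2E3 corepressor binding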
Jurkat NFkB inh = inhibitors of induced NF-kB luciferase reporter, primary screen, TCR NF-kB activation inhibitor project, cell-based, luminescence, uHTS. Jurkat, PMA/ionomycin-induced NF-kB luciferase reporter. inhibition, % at 4 µM. actives 0.53% (n = 330,000). AID 435003, 2010; in the data active means inhibition above about 50%
NR2E3 ag-2 = inhibitors of NR2E3-RetCOR corepressor binding, primary screen, NR2E3 agonist project, biochemical, TR-FRET, GST-NR2E3, biotin-RetCOR; Photoreceptor-specific nuclear receptor (Homo sapiens), Q9Y5X4; 1536-well; inhibition of corepressor binding, % at 4.78 µM; actives 0.12% (n = 320,000);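 active means percent inhibition above the cutoff of mean plus 3 SD of all tested compounds, set per screening campaign, cut at about 20% in these data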;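 further: 0% = DMSO wells and 100% = biotin wells as full block of FRET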
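System: GST-tagged NR2E3 plus biotinylated RetCOR corepressor; Buffer or medium: pH 7.5 Tris-based buffer; Probe or stimulus: RetCOR corepressor, biotinylated, 7 nM; Doses: compound at 4.8 µM, single dose; Schedule: 5 h incubation at 4 °C; Technique: time-resolved FRET; Evaluation: percent inhibition of TR-FRET ratio; Replication: one well per compound, singlicate testing.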
GASC-1 inh = inhibitors of GASC-1 histone demethylase, primary screen, biochemical, fluorescence, DELFIA europium; Lysine-specific demethylase 4C (Homo sapiens), Q9H3R0; inhibition, % at 2.35 µM; GST-JMJD2C(1-420) H3K9me3 demethylation; AID 2099, 2009; actives 0.069% (n = 330,000);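 active means more than half of a compound's replicate wells show inhibition beyond 50%, single wells judged on their own value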;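 further: signal counts dimethyl H3K9 product captured on neutravidin plate; 0% = median of DMSO wells and 100% = 0.3 times that DMSO median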
Target sequence (Q9H3R0 1-420 limits assumed): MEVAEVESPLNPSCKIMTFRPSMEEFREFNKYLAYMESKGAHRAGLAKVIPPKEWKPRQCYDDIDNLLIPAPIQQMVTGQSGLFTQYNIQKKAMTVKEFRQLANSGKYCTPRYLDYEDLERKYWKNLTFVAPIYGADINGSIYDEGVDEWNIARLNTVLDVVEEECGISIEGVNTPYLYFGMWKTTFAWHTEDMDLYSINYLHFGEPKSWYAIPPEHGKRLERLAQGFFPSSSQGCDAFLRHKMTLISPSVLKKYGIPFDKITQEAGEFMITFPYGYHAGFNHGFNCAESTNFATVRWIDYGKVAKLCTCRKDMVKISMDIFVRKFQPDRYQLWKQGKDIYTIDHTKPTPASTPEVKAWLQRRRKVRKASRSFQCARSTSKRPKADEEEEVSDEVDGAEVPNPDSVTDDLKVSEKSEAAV
697 NFkB inh = inhibitors of PMA/ionomycin-induced NF-kB reporter, 697 cells, primary screen, B-cell NF-kB inhibitor project, cell-based, luminescence, uHTS | AID 435022, 2010 | 697 B-cell NF-kB luciferase reporter, 16 h | inhibition, % at 4 µM | actives 0.33% (n = 330,000); in the data active means inhibition above about 35%
GalR3 antag = GalR3 antagonists in HEK293 cells, primary screen, cell-based, fluorescence readout. AID 651719, 2012. actives 0.44% (n = 360,000). Galanin receptor type 3 (Homo sapiens), O60755. inhibition, % at 3 µM. HEK293 GalR3-CNG cAMP membrane potential fluorescence; galR3 body fused to GalR1 C-terminus;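 active means inhibition above the screen-wide average plus 3 SD, cut at about 13% in these data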;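 further: forskolin and galanin both at EC90 stimulate the cells; cAMP rise reported by CNG channel membrane potential dye signal; 0% = forskolin plus galanin with DMSO and 100% = forskolin alone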
NR2E3 ag confirm = NR2E3 agonist confirmation in cells, cell-based, luminescence, CHO-S two-hybrid. CHO-S mammalian two-hybrid NR2E3-NCOR, luciferase luminescence. shares compounds with NR2E3 ag-1. actives 51% (n = 2,300). inhibition, % at 3.98 µM;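 active means average inhibition above a cutoff equal to the mean inhibition of all tested compounds plus one SD, cut at about 70% in these data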;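 further: 0% = DMSO in NR2E3 cells and 100% = DMSO in cells lacking NR2E3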
GAL4-VP16 luc = GAL4-VP16 reporter modulators, confirmation, counter-screen for NR2E3 agonist project, cell-based, luminescence, CHO-S, high throughput | shares compounds with NR2E3 ag-1 | CHO-S GAL4-VP16 luciferase reporter | inhibition, % at 3.98 µM | actives 29% (n = 2,300);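 active means mean inhibition above a cutoff equal to the average over all tested compounds plus one standard deviation, cut at about 70% in these data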;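 further: luciferase from a UAS reporter driven by GAL4-VP16 transactivation; 0% = DMSO with VP16-transfected cells and 100% = DMSO with cells lacking VP16; higher means less reporter light so more repression of VP16 activity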
GalR3 conf = GalR3 antagonist hit confirmation, cell-based, fluorescence, triplicate; shares compounds with GalR3 antag; HEK293 GalR3 CNG cAMP biosensor, membrane potential fluorescence; galR3 fused to GalR1 carboxy tail; challenged with forskolin and galanin at EC90; inhibition, % at 3 µM; actives 59% (n = 1,600); AID 652245, 2013;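 active means inhibition above the primary screen's cutoff, the mean inhibition of all screened compounds plus 3 SD, cut at about 13% in these data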;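 further: 0% = forskolin plus galanin and 100% = forskolin alone with DMSO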
CNG parental = nonspecific cAMP agonists in parental HEK-CNG cells, counter-screen for GalR3 antagonist project, cell-based, fluorescence, high throughput; AID 652268, 2013; activation, % at 3 µM; HEK293-CNG parental cells, cAMP membrane potential fluorescence; normalised: DMSO wells 0%, forskolin wells 100%; shares compounds with GalR3 antag; actives 10% (n = 1,600); in the data active means activation above about 1.3%
The depositor's hits bear a star; / = no result shown; ! = repeats disagree. Rows were chosen to be rich in hits. Some 1.5% of all compounds tested hit in one or more screens of this group.

SMILES | NR2E3 ag-1 | Jurkat NFkB inh | NR2E3 ag-2 | GASC-1 inh | 697 NFkB inh | GalR3 antag | NR2E3 ag confirm | GAL4-VP16 luc | GalR3 conf | CNG parental
CC(C)C(NC(=O)Cc1ccccc1)C(=O)N1CCN(c2cccc(Cl)c2)CC1 (configuration not stated) | 62.6 | 14.4 | 0.2 | -2.1 | -16.4 | 43.6* | 64.6 | 41.6 | 0.3 | -0.3
CCCCC(=O)Nc1nc(C)c(-c2csc(Nc3ccccc3OC)n2)s1 | -11.0 | 17.6 | -0.7 | -0.6 | 14.6 | -3.9 | / | / | / | /
c1ccc(CNc2ncnc3ccccc23)cc1 | 79.9*! | 30.8 | -0.4 | -4.6 | -6.9 | 92.7* | 72.4* | 71.1* | 85.6* | 0.3
CC(=O)c1ccc(N2CCN(S(=O)(=O)c3ccc4c(c3)CC(C)N4C(C)=O)CC2)cc1 (configuration not stated) | 70.3* | 38.0 | -0.7 | -2.3 | -3.6 | 98.5* | 91.7* | 73.4* | 105.6* | -0.3
Cc1cc(Nc2nn(C)c(N)c2C#N)ccc1F | -3.5 | -11.6 | 3.0 | 8.9 | 11.3 | 3.1 | / | / | / | /
CC(NC(=O)c1cc(COc2ccc3ncccc3c2)on1)c1ccc(F)cc1 (configuration not stated) | 85.5* | 35.5 | 1.0 | 3.9 | -32.0 | 29.0* | 96.4* | 88.0* | 86.4* | 0.6
c1ccc(CC2CCN(c3ncnc4sccc34)CC2)cc1 | 80.2* | / | / | -21.6 | / | 70.1* | 97.2* | 82.6* | 87.8* | 0.6
Cc1ccc(S(=O)(=O)n2ccc3c(OCCOCCNCc4ccc(F)cc4)cccc32)cc1 | 63.0 | 13.9 | -1.5 | 6.5 | -26.2 | -8.8 | 34.1 | 40.4 | / | /
CC(C)CCN1CCN(CC#Cc2ccccc2)CC1CCO (configuration not stated) | -7.3 | 15.9 | 1.1 | -5.4 | 13.5 | 2.1 | / | / | / | /
Cc1ccc(C(=O)NC2CCCc3c2cnn3-c2ccc(F)cc2F)cn1 (configuration not stated) | 100.5* | 42.4 | 2.2 | -4.4 | -7.4 | 97.2* | 95.2* | 79.0* | 109.7* | -0.5
Cc1sc2ncnc(NCC(O)c3ccccc3)c2c1C (configuration not stated) | 75.2* | 16.5 | 1.8 | -5.2 | -54.0 | 38.3* | 70.8* | 50.6 | 25.2* | 0.9
O=C(c1cc(COc2ccc3ncccc3c2)on1)N1CCCC1 | 83.8* | 13.2 | -0.5 | 4.1 | -47.1 | 100.7* | 79.8* | 60.9 | 30.1* | -0.3
Cc1ccccc1N=Nc1ccc(O)c2ncccc12 | 6.2 | / | 0.2 | 12.8 | / | -4.8 | / | / | / | /
